This is an account of results in PMC5018460 (Bioorganic & medicinal chemistry letters, 2016).

The target of one test is HIV-1 IN (WT) (Human immunodeficiency virus type 1 group M subtype B, UniProt P12497). The experiment in a line: biochemical.
A further test deals with A128T mutant HIV-1 IN (Human immunodeficiency virus type 1 group M subtype B, UniProt P12497, A1275T). The experiment in a line: HTRF-based aberrant IN multimerization assay, A128T mutant IN. The format is biochemical. For orientation: Time-resolved FRET reads energy transfer from a long-lived donor to a nearby acceptor.
The next test concerns the target HIV-1 integrase (IN) (Human immunodeficiency virus type 1 group M subtype B, UniProt P12497). The test is described as follows: HTRF-based LEDGF/p75-dependent integration assay. It counts as biochemical. As to conditions: for activity in the LEDGF/p75-dependent integration assay: at concentrations up to 100 μM. In a few lines: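 Homogeneous time-resolved fluorescence read-out of integration in the presence of LEDGF/p75. Reactions run in neutral buffer, so carboxylic acid test compounds are present as the carboxylate anion. The format is said to detect integrase inhibitors acting by different mechanisms.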

One may read the IC50 as the concentration that inhibits the measured activity by half. Read a high IC50 as weaker potency in that assay. `Cn1c(C(OC(C)(C)C)C(=O)O)c(-c2ccc3c(c2)CCCO3)c2ccccc21` (stereo not drawn) [Compound 5c]: the IC50 at HIV-1 IN (WT) came to 16.1 ± 2 µM; on A128T mutant HIV-1 IN, 16 ± 1.4 µM.
With `Cn1c(CC(OC(C)(C)C)C(=O)O)c(-c2ccccc2)c2ccccc21` (stereo not drawn) [Compound 10], on HIV-1 integrase (IN), the IC50 was above 100 µM and the “activity in the LEDGF/p75-dependent integration assay” value is “failed to show any activity”.
For the compound `COc1ccc(-n2c(C(OC(C)(C)C)C(=O)O)c(C)c3ccccc32)cc1` (stereo not drawn) [Compound 15], on HIV-1 integrase (IN), the IC50 is above 100 µM and the “activity in the LEDGF/p75-dependent integration assay” value is “failed to show any activity”.
